According to ChEMBL document CHEMBL1629704, “Inhibition of dengue virus by an ester prodrug of an adenosine analog” (Antimicrob Agents Chemother, 2010):

Key:
dengue virus type 2 [1] = test: Antiviral activity against Dengue virus 2 NGC infected in human A549 cells by CFI assay; assay type: functional, organism-based
In short: (§1)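 CFI assay: A549 cells seeded 2 × 10^4/well, infected next day (MOI 0.3 for DENV-2) with compound-virus mixture for 1 h, then refed with compound-containing medium. On day 2 cells were methanol-fixed at 4°C and intracellular E protein detected by ELISA (4G2 primary, HRP anti-mouse secondary). EC50 is the average of two independent experiments.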

dengue virus type 4 = test: Antiviral activity against Dengue virus 4 MY22713 infected in human A549 cells by CFI assay; assay type: functional, organism-based; in short: as §1
dengue virus type 2 [2] = test: Antiviral activity against Dengue virus 2 MY10340 infected in human A549 cells by CFI assay; assay type: functional, organism-based; in short: as §1
dengue virus type 3 = test: Antiviral activity against Dengue virus 3 MY22366 infected in human A549 cells by CFI assay; assay type: functional, organism-based; in short: as §1
dengue virus type 1 = test: Antiviral activity against Dengue virus 1 MY10245 infected in human A549 cells by CFI assay; assay type: functional, organism-based; in short: as §1
dengue virus type 2 [3] = test: Antiviral activity against Dengue virus 2 TSV01 infected in AG129 mouse assessed as reduced viremia by 25 mg/kg, po BID for 3 days measured on day 4 by plaque assay; assay type: functional
In short: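 AG129 mice (lacking IFN-α/β and IFN-γ receptors) were inoculated i.p. with 2 × 10^6 PFU DENV-2 in 0.4 ml. Immediately afterwards, 0.2 ml compound in ethanol-PEG-D5W (10:30:60) was given by oral gavage twice daily for 3 days. Day-4 blood viremia was measured by plaque assay; 6 or 8 mice per group.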

dengue virus type 2 [4] = test: Antiviral activity against Dengue virus 2 NGC infected in human PBMC cells by plaque assay; assay type: functional, organism-based

`C#C[C@@]1(O)[C@H](O)[C@@H](CO)O[C@H]1n1ccc2c(N)ncnc21` gave an EC50 (dengue virus type 2 [1]) of 1640 nM, an EC50 (dengue virus type 4) of 700 nM and an EC50 (dengue virus type 2 [2]) of 1120 nM. The EC50 (dengue virus type 3) was 460 nM, the EC50 (dengue virus type 1) was 2610 nM and the “fold change (FC)” value (dengue virus type 2 [3]) was 10. For the same molecule, the EC50 (dengue virus type 2 [4]) was 580 nM.
